Compound activity as filed in PubChem.
Only some compounds are listed: those with a hit (about 10% of all), similar ones and a draw of the others.
L major viab: inhibitors of Leishmania major promastigote growth. Leishmania major promastigotes, resazurin fluorescence viability. inhibition, % at 10 µM. 200,000 compounds, 9% hits. AID 1063; in the data active = inhibition above about 50%;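 note: promastigotes grown with compound for 44 hours at 28 °C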
PMI activator: phosphomannose isomerase (human) activation. purified human PMI, coupled resazurin fluorescence, 20 min; stronger effect = higher value; 1 = vehicle control, 0 substrate-free wells. activation factor at 20 µM. 190,000 compounds, 0.005% hits. AID 1214;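 active = activation factor of 2 or more at 20 µM, relative to plate controls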
Target sequence (P34949 whole entry, looked up): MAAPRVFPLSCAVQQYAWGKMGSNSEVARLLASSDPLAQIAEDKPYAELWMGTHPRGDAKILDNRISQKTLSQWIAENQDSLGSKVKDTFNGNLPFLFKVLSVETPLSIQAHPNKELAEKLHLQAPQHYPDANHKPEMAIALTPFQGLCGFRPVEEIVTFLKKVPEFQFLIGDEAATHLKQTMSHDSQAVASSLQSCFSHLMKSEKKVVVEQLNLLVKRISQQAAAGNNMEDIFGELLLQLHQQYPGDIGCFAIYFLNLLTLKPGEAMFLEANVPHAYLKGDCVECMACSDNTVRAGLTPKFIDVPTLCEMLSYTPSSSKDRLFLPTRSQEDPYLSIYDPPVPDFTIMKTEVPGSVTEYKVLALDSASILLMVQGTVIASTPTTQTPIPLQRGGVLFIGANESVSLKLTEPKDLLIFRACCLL
Diaph act CS: counter-screen for diaphorase-based assays: diaphorase activators and chemical reducers. Diaphorase/resazurin coupled assay, resorufin fluorescence, 16 min; stronger effect = higher value; 1 = vehicle wells, 0 = NADH-free wells. activation factor at 20 µM. 190,000 compounds, 0.005% hits. AID 1229;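 active = diaphorase activity raised at least twofold by the compound at 20 µM; inactive = activation factor below 2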
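test system = bacterial diaphorase enzyme (C. kluyveri) | quantity = enzyme 0.07 U/mL final | reagent = NADH substrate 0.114 mM plus resazurin dye 0.1 mM, final | incubation = 16 min enzyme reaction, ambient temperature | buffer or medium = HEPES pH 7.4 buffer with MgCl2 and Tween 20 | signal = fluorescence of resorufin, 544 nm excitation, 590 nm emission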
PMI act satM6P: PMI (human) activation, high substrate; coupled PMI enzyme assay, resazurin fluorescence, 20 min; stronger effect = higher value; 1 = untreated enzyme, 0 = substrate-free blank; 190,000 compounds, 0.34% hits; activation factor at 20 µM; P34949;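 active = activation factor of 2 or more at 20 µM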
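Test system – human PMI in coupled enzyme assay · Timing – 20 min incubation at room temperature · Detection – Diaphorase-driven resazurin-to-resorufin fluorescence, excitation 544, emission 590 nm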
WT yeast gro inh: growth inhibition of WT yeast, mitochondrial fusion screen. mitochondrial fusion phenotypic screen, WT strain. inhibition, % at 10 µM. 190,000 compounds, 2.1% hits; in the data active = inhibition above about 58%; tested in S. cerevisiae
Each line names hits and unclear results; the compound was inactive in the other large screens.

CC1CN(S(=O)(=O)c2cccc(C(=O)Nc3ccc(S(=O)(=O)Nc4ncccn4)cc3)c2)CC(C)O1 (centres undefined)	none
COc1ccc(N/N=C(/C)c2cnnc(-c3ccccc3)n2)cc1	PMI act satM6P 2.4
Cc1c(Cl)c([N+](=O)[O-])nn1CCCC(=O)Nc1cc(Oc2ccccc2)cc([N+](=O)[O-])c1	none
O=Cc1cccn1Cc1ccccc1[N+](=O)[O-]	none
Cc1ccc(NS(=O)(=O)c2cc(NC(=O)c3ccc4c(c3)NC(=O)CS4)ccc2C)c(C)c1	L major viab 64.0
SC(COCc1ccccc1)CN1CCN(Cc2ccc3c(c2)OCO3)CC1 (centres undefined)	L major viab 58
COc1ccc(C)cc1NC(=O)C(NCC1CCCO1)c1ccccc1 (centres undefined)	none
CCOC(=O)c1oc2ccc(S(=O)(=O)n3nc(-c4ccc(Cl)cc4)cc3N)cc2c1C	L major viab 98
CC(=O)c1c(C)[nH]c(C(=O)Nc2nc(-c3ccc(-c4ccccc4)cc3)cs2)c1C	L major viab 97
N#Cc1c2c(c(NCCCN3CCOCC3)n3c1nc1ccccc13)CCC2	L major viab 63.1
Cc1ccc(C(=O)NC(=C(Cl)Cl)S(=O)(=O)c2ccc(C)cc2)cc1	L major viab 62
O=C(NNC(=O)C1CCN(Cc2ccccc2)CC1)c1cccs1	none
O=Cc1cc2ccccc2nc1SCCCF	L major viab 58
COc1ccc(CCNC(=O)CSCc2ccc(Cl)cc2)cc1OC	none
COc1ccccc1CNC(=O)c1ccc(N2CCOCC2)c([N+](=O)[O-])c1	none
COc1ccc(COc2cc(-c3cccc(OC)c3)nc3ccc(NC(=O)c4cccnc4)cc23)cc1	L major viab 100
O=c1c2ccccc2[nH]c(=S)n1Cc1ccc2c(c1)OCO2	none
COc1ccc(OCC(O)CN2CCN(Cc3ccc4c(c3)OCO4)CC2)cc1 (centres undefined)	L major viab 99
COc1ccc(OCc2ccc(C(=O)NN)cc2)cc1	none
CCN(CC)S(=O)(=O)c1cc(NS(=O)(=O)c2c(Cl)cccc2Cl)ccc1C	none
CCN1C(=O)N(CC)C2C1N(CO)C(=O)N2CO (centres undefined)	none
CCOc1ccc(-c2c[n+]3c(n2-c2ccccc2)CCCCC3)cc1	L major viab 100.3
Cn1c(=O)c(C(=O)COC(=O)c2cc(-c3ccco3)nc3ccccc23)c(N)n(CC2CC2)c1=O	L major viab 62.1
Clc1nc(-c2ccccn2)nc2scc(-c3ccccc3)c12	L major viab 66.0
COc1ccccc1NC(=S)N(Cc1cccs1)C1CCCC1	WT yeast gro inh 74.9
CCOC(=O)C1CCN(C(=O)c2cccc(Cl)c2)CC1	none
Cc1cc(N2CCCCC2)nc(NCc2ccccc2)n1	L major viab 75.1
Nc1c2c(nc3ccccc13)CCCC2	none
Cc1cc(NC(=O)CCC(=O)N(c2cccnc2)C(C(=O)NC2CCCC2)c2ccccc2)no1 (centres undefined)	none
CCN(CC)S(=O)(=O)c1cc(NC(=O)c2n[nH]c(=O)c3ccccc23)ccc1C	L major viab 66
CCc1ccc(NC(=S)NC2CCN(Cc3ccccc3)CC2)cc1	L major viab 96
O=C(COc1ccccc1[N+](=O)[O-])N/N=C/C=C/c1ccco1	WT yeast gro inh 71
Cc1nn(CCC(=O)O)c2nc(-c3cccnc3)cc(C(F)(F)F)c12	none
CC(C)N1CCC(N2CCN(CCCn3cccn3)CC2CCO)CC1 (centres undefined)	none
COc1ccccc1/C=C1\SC(=O)N(CCC(=O)NNC(=O)c2ccccc2Cl)C1=O	none
O=C(Nc1cccnc1)Nc1ccccc1Cl	none
CCOC(=O)C1(CCOc2ccccc2)CCN(Cc2cnc(SC)nc2)CC1	L major viab 86
COc1cc(OC)cc(C(=O)N(CCCN2C(=O)c3cccc4cccc(c34)C2=O)c2cccc(OC)c2)c1	none
CCOC(=O)N1CCN(Cc2nc(CC3CC3)no2)CC1	none
CCN(CC)c1ccc(C(=O)NC(=S)Nc2cc(S(=O)(=O)N3CCOCC3)ccc2-n2cncn2)cc1	L major viab 68.2
COCCOC(=O)c1c(C)oc2ccc(O)c(CN3CCC(C)CC3)c12	none
CCOc1nc(Nc2ccc(OC)c(Cl)c2)nc(N2CCN(c3ccc(OC)cc3)CC2)n1	L major viab 71.8
C=CCn1c(=O)c2c3c(sc2n2c(Nc4ccc(C(=O)OCC)cc4)nnc12)CCCC3	L major viab 94
COC(=O)C(NC(=O)CSc1nc(N)cc(=O)[nH]1)c1ccccc1 (centres undefined)	none
O=C(c1ccc([N+](=O)[O-])s1)N1CCc2ccccc2C1	L major viab 94
O=C(c1nc2ncccn2n1)N1CCN(c2ccccc2)CC1	L major viab 89.8
CC(C)c1ccc(NC(=S)N(C)CCc2ccccn2)cc1	WT yeast gro inh 73.9
C1=C(c2ccccc2)Nc2ccccc2N=C1c1ccccc1	none
COc1cc(NC(=O)c2ccccc2)c(OC)cc1NC(C)=O	none
Cc1ccc(C2CN(C)C3(C(=O)Nc4ccccc43)C23COc2ccccc2C3=O)cc1 (centres undefined)	WT yeast gro inh 72.9
CC1=C(C)CC(C(=O)Nc2cccc([N+](=O)[O-])c2)C(C(=O)O)C1 (centres undefined)	L major viab 67
CCC1(C)OCC(Cn2c3ccccc3c3ccccc32)O1 (centres undefined)	WT yeast gro inh 61
O=C1CC(N(C(=O)c2ccco2)c2cccc(Cl)c2)C(=O)N1c1cccc(Cl)c1 (centres undefined)	none
O=C(CN(Cc1ccc(F)cc1)S(=O)(=O)c1ccc(S(=O)(=O)N2CCOCC2)cc1)Nc1ccccc1	none
CC(/C=N/Nc1nc2ccccc2[nH]1)=C\c1ccccc1	WT yeast gro inh 89.6
O=C1/C(=C\c2cccnc2)SC(=S)N1C1CCS(=O)(=O)C1 (centres undefined)	L major viab 73
Cc1cc(C)c2sc(N)nc2c1	none
CC(CNC(=O)C(C)C)NC(=O)C(C)C (centres undefined)	none
COC(=O)c1cc2c(ccn2-c2ccc(F)cc2)n1Cc1ccc(OC)cc1	L major viab 99.1
COc1ccc(C(=O)CN2C3=NCCCN3c3ccccc32)cc1OC	none
CCOC(=O)c1cnn(-c2ncnc3sc4c(c23)CCC4)c1N	none
CCC1CO/C(=C(\C(Cl)=C(Cl)Cl)[N+](=O)[O-])N1 (centres undefined)	none
COc1cc(OC)c(C(=O)OCC(=O)N(Cc2ccccc2)C(C)(C)C)cc1OC	none
O=S1(=O)Nc2c(ccc3cccnc23)-c2ccccc21	L major viab 99.4
COCCNC(=O)C1=NOC(Cn2cc(C#N)c(=O)n(C)c2=O)C1 (centres undefined)	none
Cc1cccc2cc(CN(Cc3cccnc3)C(=O)c3ccncc3)c(=O)[nH]c12	none
